Measured values from PMC8247405 (British Journal of Clinical Pharmacology, 2020).

How the values were obtained:
[1] = Plasma pharmacokinetics of SAR247799 in diabetic rats, 5-week chow dosing; type: in vivo, Zucker diabetic fatty (ZDF) rats; conditions: ZDF rats; for C (plasma concentration), mean / C (plasma concentration), median: 5 weeks postdosing; for AUC 0–24, mean / AUC 0–24, median: AUC0–24 = C × 24
Outline: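 ZDF rats received test compound in chow at 0.002, 0.007 or 0.0245% w/w for 5 weeks. Plasma taken at 5 weeks was assayed by LC-MS/MS. AUC0–24 was computed as C × 24, taking the 5-week concentration as the average over the dosing interval.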

[2] = test system: Zucker diabetic fatty (ZDF) rats; assay: Peripheral blood lymphocyte count in ZDF rats; type: in vivo, rat; conditions: 5 weeks
Outline: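 Male ZDF Fa/Fa rats, randomised by body weight at 9 weeks to control chow or chow with test compound at 0.002, 0.007 or 0.0245% w/w for 5 weeks; lean Fa/+ rats on control chow served as reference. Caudal-vein K₂-EDTA blood was taken under 1.5–2% isoflurane at baseline and 5 weeks. Lymphocytes were counted in fresh blood. Analysis was blinded, with 1-way ANOVA and Dunnett's test versus ZDF control.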

[3] = test system: Zucker diabetic fatty (ZDF) rats; assay: Heart rate in ZDF rats; type: in vivo, rat; conditions: low, intermediate and high dose, 5 weeks
[4] = test system: Zucker diabetic fatty (ZDF) rats; assay: Renal function; type: in vivo, rat; conditions: 5 weeks
Outline: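 ZDF rats on control or test-compound chow (0.002, 0.007, 0.0245% w/w) for 5 weeks, with lean controls. Creatinine clearance = urinary creatinine × urine volume / plasma creatinine, in µL/min. Kruskal–Wallis with Wilcoxon post hoc tests versus ZDF control.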

[5] = test system: Zucker diabetic fatty (ZDF) rats; assay: Plasma fructosamine in ZDF rats; type: in vivo, rat; conditions: any dose, 5‐week treatment
Outline: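 ZDF rats were fed control chow or test-compound chow (0.002–0.0245% w/w) from 9 weeks of age; lean rats served as reference. K₂-EDTA blood was drawn from the caudal vein under isoflurane at baseline and after 5 weeks. It was centrifuged at 4°C, 10 min, 10 000 g, and plasma was stored at −80°C. Fructosamine was measured on a clinical chemistry analyser by a blinded experimenter.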

[6] = test system: type‐2 diabetes patients; parameters: species or system human; conditions: in vivo
[7] = test system: type‐2 diabetes patients; conditions: human, in vivo
[8] = Plasma pharmacokinetics in type-2 diabetes patients; type: in vivo, human; conditions: for AUC 0–24, mean / AUC 0–24, median / Cmax, mean / Cmax, median / Tmax, mean / Tmax, median / Rac_AUC 0–24 (accumulation ratio), mean / Rac_AUC 0–24 (accumulation ratio), median / Rac_C max (accumulation ratio), mean / Rac_C max (accumulation ratio), median: n 15
Outline: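 Type-2 diabetes patients received 1 or 5 mg test compound orally once daily for 28 days (15 per dose cohort). Plasma was sampled at 4 and 12 h postdose on day 1, predose on days 2, 3 and 7, and 3 h postdose on days 14, 21 and 28. Samples were assayed by validated LC-MS/MS (LLOQ 5 ng/mL). Cmax, tmax, trapezoidal AUC0–24 and accumulation ratio were derived by a Bayesian population PK model built in healthy subjects.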

[9] = test system: type‐2 diabetes patients; conditions: human, in vivo; remark: listed apart in the source
[10] = test system: type‐2 diabetes patients; conditions: human, in vivo; remark: listed apart in the source
[11] = test system: type‐2 diabetes patients; conditions: human, in vivo; remark: listed apart in the source
[12] = cited from earlier work
[13] = 0.007% (w/w) in chow (intermediate)

Cc1cc(-c2nc3cnc(Oc4cccc(Cl)c4)nc3o2)cc(C)c1OCC(=O)O [SAR247799]
C (plasma concentration), mean ([1]; 0.002% (w/w) in chow (low)): 0.0944 µg/mL
C (plasma concentration), median ([1]; 0.002% (w/w) in chow (low)): 0.0917 µg/mL
AUC 0–24, mean ([1]; 0.002% (w/w) in chow (low)): 2270 ng·h/mL
AUC 0–24, median ([1]; 0.002% (w/w) in chow (low)): 2200 ng·h/mL
C (plasma concentration), mean [1, 13]: 0.423 µg/mL
C (plasma concentration), median [1, 13]: 0.432 µg/mL
AUC 0–24, mean [1, 13]: 10200 ng·h/mL
AUC 0–24, median [1, 13]: 10400 ng·h/mL
C (plasma concentration), mean ([1]; 0.0245% (w/w) in chow (high)): 4.43 µg/mL
C (plasma concentration), median ([1]; 0.0245% (w/w) in chow (high)): 4.60 µg/mL
AUC 0–24, mean ([1]; 0.0245% (w/w) in chow (high)): 106000 ng·h/mL
AUC 0–24, median ([1]; 0.0245% (w/w) in chow (high)): 110000 ng·h/mL
increase in plasma concentration, high vs intermediate dose ([1]; for a 3.5‐fold increase in dose): 10.5 fold
steady state AUC0–24h ([1]; intermediate dose): 10.2 µg/mL
steady state AUC0–24h ([1]; low dose): 2.27 µg/mL
decrease in peripheral blood lymphocytes ([2]; high dose 0.0245% (w/w) chow): 35%
effect on peripheral blood lymphocytes ([2]; intermediate dose 0.007% (w/w) chow): did not reduce lymphocytes
effect on peripheral blood lymphocytes ([2]; low dose 0.002% (w/w) chow): did not reduce lymphocytes
effect on heart rate [3]: None of the doses of SAR247799 altered heart rate
change in creatinine clearance ([4]; high dose): lesser (nonsignificant) increase
reduction in urinary protein:creatinine ratio ([4]; high dose): statistically significant
effect on urinary output ([4]; intermediate dose): significantly blunted the increase in urinary output
fractional excretion of electrolytes (Na+ and Cl−) ([4]; intermediate dose): levels similar to lean control rats
increase in creatinine clearance compared to vehicle‐treated ZDF rats ([4]; intermediate dose): 2.5 fold
reduction in urinary protein:creatinine ratio ([4]; intermediate dose): statistically significant
change in creatinine clearance ([4]; low dose): no increase
effect on urinary protein:creatinine ratio ([4]; low to high dose): dose‐dependent reduction
effect on urinary protein:creatinine ratio ([4]; lowest dose): partial effect
effect on plasma fructosamine [5]: did not alter fructosamine levels
overall effect on FMD [6]: dose‐dependent improvement in FMD
lymphocytes, mean reductions vs placebo [7]: < 8%
steady state AUC0–24h ([8]; 1‐mg/d human dose): 2.97 µg/mL
steady state AUC0–24h ([8]; 5‐mg/d human dose): 14.9 µg/mL
AUC 0–24, mean ([8]; day 1, 1 mg oral once daily): 1030 ng·h/mL
AUC 0–24, median ([8]; day 1, 1 mg oral once daily): 983 ng·h/mL
Cmax, mean ([8]; day 1, 1 mg oral once daily): 57.4 ng/mL
Cmax, median ([8]; day 1, 1 mg oral once daily): 53.8 ng/mL
Tmax, mean ([8]; day 1, 1 mg oral once daily): 2.68 h
Tmax, median ([8]; day 1, 1 mg oral once daily): 2.50 h
AUC 0–24, mean ([8]; day 1, 5 mg oral once daily): 5310 ng·h/mL
AUC 0–24, median ([8]; day 1, 5 mg oral once daily): 5310 ng·h/mL
Cmax, mean ([8]; day 1, 5 mg oral once daily): 310 ng/mL
Cmax, median ([8]; day 1, 5 mg oral once daily): 315 ng/mL
Tmax, mean ([8]; day 1, 5 mg oral once daily): 2.42 h
Tmax, median ([8]; day 1, 5 mg oral once daily): 2.50 h
accumulation ratio ([8]; day 1 to day 14, 1 and 5 mg/d): 2.5–2.9
AUC 0–24, mean ([8]; day 14, 1 mg oral once daily): 2970 ng·h/mL
AUC 0–24, median ([8]; day 14, 1 mg oral once daily): 2780 ng·h/mL
Cmax, mean ([8]; day 14, 1 mg oral once daily): 152 ng/mL
Cmax, median ([8]; day 14, 1 mg oral once daily): 147 ng/mL
Rac_AUC 0–24 (accumulation ratio), mean ([8]; day 14, 1 mg oral once daily): 2.86
Rac_AUC 0–24 (accumulation ratio), median ([8]; day 14, 1 mg oral once daily): 2.70
Rac_C max (accumulation ratio), mean ([8]; day 14, 1 mg oral once daily): 2.66
Rac_C max (accumulation ratio), median ([8]; day 14, 1 mg oral once daily): 2.50
Tmax, mean ([8]; day 14, 1 mg oral once daily): 2.24 h
Tmax, median ([8]; day 14, 1 mg oral once daily): 2.25 h
AUC 0–24, mean ([8]; day 14, 5 mg oral once daily): 14900 ng·h/mL
AUC 0–24, median ([8]; day 14, 5 mg oral once daily): 14800 ng·h/mL
Cmax, mean ([8]; day 14, 5 mg oral once daily): 779 ng/mL
Cmax, median ([8]; day 14, 5 mg oral once daily): 760 ng/mL
Rac_AUC 0–24 (accumulation ratio), mean ([8]; day 14, 5 mg oral once daily): 2.79
Rac_AUC 0–24 (accumulation ratio), median ([8]; day 14, 5 mg oral once daily): 2.73
Rac_C max (accumulation ratio), mean ([8]; day 14, 5 mg oral once daily): 2.54
Rac_C max (accumulation ratio), median ([8]; day 14, 5 mg oral once daily): 2.46
Tmax, mean ([8]; day 14, 5 mg oral once daily): 2.15 h
Tmax, median ([8]; day 14, 5 mg oral once daily): 2.25 h
Patients with TEAE: Arthropod sting [9]: 0 n (%)
Patients with TEAE: Contusion [9]: 0 n (%)
Patients with TEAE: Diarrhoea [9]: 0 n (%)
Patients with TEAE: Dyspepsia [9]: 0 n (%)
Patients with TEAE: Headache [9]: 1 (6.7%) n (%)
Patients with TEAE: Injury, poisoning and procedural complications [9]: 0 n (%)
Patients with TEAE: Leading to treatment discontinuation [9]: 0 n (%)
Patients with TEAE: Nausea [9]: 1 (6.7%) n (%)
Patients with TEAE: Oropharyngeal pain [9]: 0 n (%)
Patients with TEAE: Otitis externa [9]: 0 n (%)
Patients with TEAE: Severe AE [9]: 0 n (%)
Patients with TEAE: Skin abrasion [9]: 0 n (%)
Patients with TEAE: Traumatic haematoma [9]: 0 n (%)
Patients with TEAE: Ventricular extrasystoles [9]: 0 n (%)
tolerability [9]: well tolerated
heart rate increase [10]: no increase
heart rate, mean difference vs placebo (maximum decrease) [10]: −6.4 beats/min
mean heart rate increase [10]: 0–4 beats/min
effect on blood pressure [11]: did not affect blood pressure
elimination half‐life [12]: 32 h
